Assay results as given in ChEMBL document CHEMBL5614410, “Design, Synthesis, and Evaluation of p53Y220C Acetylation Targeting Chimeras (AceTACs)” (J Med Chem, 2024).
Active and inactive are the calls of the source. No cut-off for these calls is given here.

Key:
[1] = test system: CREB-binding protein/Histone acetyltransferase p300/Cellular tumor antigen p53 (Homo sapiens), P04637+Q09472+Q92793 [Y220C]; experiment: AceTAC activity at FLAG-tagged p53Y220C mutant (unknown origin) expressed in human NCI-H1299 cells expressing p300/CBP assessed as stabilization of protein by measuring increase in aggregation temperature at 100 uM incubated for 1 hr at 32 to 50 degC by CETSA analysis; format: cell-based
In short: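 For CETSA, NCI-H1299 (p53Y220C) stable cells were treated with DMSO or 100 μM compound for 1 h, then heated at 32 to 50 °C. Soluble p53 was detected by Western blot. Representative of at least two independent experiments.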

[2] = test system: NCI-H1299; experiment: Inhibition of colony formation in human NCI-H1299 cells expressing p53Y220C mutant at 1 uM incubated for 14 days by crystal violet staining based analysis; format: functional, cell-based; details: time 14.0 day
In short: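 Clonogenic assay in NCI-H1299 (p53Y220C) cells exposed to DMSO or 1, 3 or 10 μM for 14 days. Colonies were fixed and stained with crystal violet. Images are representative of two independent experiments.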

[3] = test system: CREB-binding protein/Histone acetyltransferase p300/Cellular tumor antigen p53 (Homo sapiens), P04637+Q09472+Q92793 [Y220C]; experiment: Induction of interaction between FLAG-tagged p53Y220C mutant (unknown origin) and p300/CBP expressed in human NCI-H1299 cells assessed as ternary complex formation at 10 uM incubated for 24 hrs by co-immunoprecipitation analysis; format: cell-based
In short: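 NCI-H1299 p53-null and p53Y220C cells were treated with DMSO or compound at 10 μM for 24 h. p53-FLAG pull-down was followed by Western blotting for associated p300. Representative of two independent experiments.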

[4] = test system: CREB-binding protein/Histone acetyltransferase p300/Cellular tumor antigen p53 (Homo sapiens), P04637+Q09472+Q92793 [Y220C]; experiment: Induction of interaction between FLAG-tagged p53Y220C mutant (unknown origin) and p300/CBP expressed in human NCI-H1299 cells at 10 uM pretreated for 2 hrs with p53Y220C mutant binder, PK9328 followed by incubation with compound for 18 hrs by co-immunoprecipitation analysis; format: cell-based
In short: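 NCI-H1299 (p53Y220C) cells were pretreated for 2 h with a 10 μM p53Y220C binder or a 10 μM p300 binder, then given compound at 3 μM for 18 h. p53-FLAG pull-down was followed by Western blot analysis.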

[5] = test system: CREB-binding protein/Histone acetyltransferase p300/Cellular tumor antigen p53 (Homo sapiens), P04637+Q09472+Q92793 [Y220C]; experiment: AceTAC activity at FLAG-tagged p53Y220C mutant (unknown origin) expressed in human NCI-H1299 cells expressing p300/CBP assessed as increase in p53 acetylation at lysine 382 residue at 10 uM pretreated for 2 hrs with p300/CBP bromodomain binder, 4-(2-(5-(3,5-dimethylisoxazol-4-yl)-2-(3-fluoro-4-methoxyphenethyl)-1H-benzo[d]imidazol-1-yl)ethyl)morpholine followed by incubation with compound for 18 hrs by western blot analysis; format: cell-based
[6] = test system: NUGC-3; experiment: Antiproliferative activity against human NUGC-3 cells harboring p53Y220C mutant assessed as inhibition of cell growth incubated for 72 hrs by WST-8 assay; format: functional
In short: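 BxPC3 or NUGC-3 cells were treated with DMSO or compound over a concentration range for 72 h before the viability read-out. Values are mean ± SD of technical triplicates from three biological experiments.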

[7] = test system: CREB-binding protein/Histone acetyltransferase p300/Cellular tumor antigen p53 (Homo sapiens), P04637+Q09472+Q92793 [Y220C]; experiment: AceTAC activity at p53Y220C mutant in human BXPC-3 cells expressing p300/CBP assessed as increase in p53 acetylation at lysine 382 residue incubated for 24 hrs by western blot analysis; format: cell-based; details: dose 1-10 µM
In short: (§1)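 BxPC3 or NUGC-3 cells, which express p53Y220C endogenously, were treated with DMSO or compound at 1, 3 or 10 μM for 24 h. Lysates were Western blotted for p53 and p53K382ac, with vinculin as loading control. Representative of two independent experiments.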

[8] = test system: CREB-binding protein/Histone acetyltransferase p300/Cellular tumor antigen p53 (Homo sapiens), P04637+Q09472+Q92793 [Y220C]; experiment: AceTAC activity at p53Y220C mutant in human NUGC-3 cells expressing p300/CBP assessed as increase in p53 acetylation at lysine 382 residue incubated for 24 hrs by western blot analysis; format: cell-based; details: dose 1-10 µM; in short: as §1
[9] = test system: PNT2; experiment: Cytotoxicity against human PNT2 cells assessed as inhibition of cell growth incubated for 72 hrs by WST-8 assay; format: toxicity, cell-based; details: pnt2, 72 h
In short: (§2)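 U2OS (WT p53) or normal prostate PNT2 cells were treated for 72 h at the indicated concentrations. Viability is mean ± SD of technical triplicates from two biological experiments.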

[10] = Cytotoxicity against human U2OS cells harboring wild type p53 assessed as inhibition of cell growth at 10 uM incubated for 72 hrs by WST-8 assay; format: toxicity, cell-based; in short: as §2

CCn1c2ccc(CNCCOCCOCCOCCC(=O)NCCOc3ccc(CCc4nc5cc(-c6c(C)noc6C)ccc5n4CCN4CCOCC4)cc3F)cc2c2ccc(-c3cc(C)cs3)cc21
ΔTm [1]: 4.3 °C | inhibition [2]: Active | Activity [3]: Active | Activity [4]: inactive | Activity [5]: inactive | GI50 [6]: 1.83 µM | Activity [7]: Dose-Dependent Effect | Activity [8]: Dose-Dependent Effect | GI50 [9]: > 10 µM | inhibition at 72 h, 10 µM [10]: 30%
